The results in this text go back to ChEMBL document CHEMBL1138232, “Optimization of naphthalimide-imidazoacridone with potent antitumor activity leading to clinical candidate (HKH40A, RTA 502)” (J Med Chem, 2007).

Structures are written as SMILES. Bounds are passed on as bounds.

Assay [1] relates to HCT-116. In words: Growth inhibition of human HCT116 cells after 5 days by MTT assay. The class given is functional. Particulars: HCT-116, 120 h. The method, boiled down: (§1)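 MTT assay after 5 day continuous exposure. GI50, TGI and LC50 calculated from the MTT data. Means ± SD of at least three independent experiments; coefficients of variation 10-20%. Compounds used as tri(methanesulfonate) salts.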
A general note: Tetrazolium dyes change colour on reduction, which living cells bring about.

Assay [2] concerns HT-29. As to the kind of experiment: Growth inhibition of human HT29 cells after 5 days by MTT assay. As to conditions: HT-29, 120 h; for CC50: read-out: LC50 (the source's name). The class given is functional. The procedure, abridged: as §1
Assay [3] is described as follows: Growth inhibition of human Hep3B cells after 5 days by MTT assay. The format is functional, Hep 3B2. As to conditions: 120 h; for CC50: read-out: LC50 (the source's name). The procedure, abridged: as §1
The subject of assay [4] is COLO 205. In words: Antitumor activity against human Colo205 cells expressing mutated p53. The format is functional, cell-based. The method, boiled down: (§2)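 Compounds tested as tri(methanesulfonate) salts, soluble in water and dilute buffers. Human tumour cells carrying wild-type or mutated p53 were exposed for 5 days, and viability was read by MTT assay. GI50, TGI and LC50 were calculated from the MTT data. Values are means ± SD of at least three independent experiments, with coefficients of variation of 10–20%.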

Assay [5] concerns HCT-116. In words: Antitumor activity against human HCT116 cells expressing wild type p53. The format is functional. Particulars: read-out: LC50 (the source's name). The procedure, abridged:
as §2

Assay [6] in a line: Antitumor activity against human 10.05 cells expressing mutated p53. The format is functional, cell-based. The procedure, abridged:
as §2

The subject of assay [7] is RKO. As to the kind of experiment: Antitumor activity against human RKO cells expressing wild type p53. The class given is functional. As to conditions: read-out: LC50 (the source's name). The procedure, abridged:
as §2

The test system of assay [8] is HCT-116. In words: Cell cycle arrest in HCT116 cells assessed as accumulation at G1 phase at 50 nM after 72 hrs. The class given is functional, Homo sapiens. The procedure, abridged:
(§3)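 HCT116 cells exposed to 50 nM drug for 72 h, then cell-cycle distribution analysed. Sub-G1, G1, S and G2/M fractions reported as percent of cells, with untreated control cells for comparison.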

Assay [9] has as its system HCT-116. In words: Cell cycle arrest in HCT116 cells assessed as accumulation at G2/M phase at 50 nM after 72 hrs. The format is functional, Homo sapiens. The procedure, abridged:
as §3

Assay [10] deals with ASPC1. In words: Antitumor activity against p53 null human ASPC1 cells. The class given is functional, cell-based.
The subject of assay [11] is PC-3. As to the kind of experiment: Antitumor activity against PC3 cells expressing mutated p53. The format is functional, cell-based. Particulars: Homo sapiens. The procedure, abridged: as §2
In assay [12] the test system is HCT-116. In words: Cell cycle arrest in HCT116 cells assessed as accumulation at Sub G1 phase at 50 nM after 72 hrs. The class given is functional, Homo sapiens. The procedure, abridged:
as §3

Assay [13] concerns HCT-116. In words: Cell cycle arrest in HCT116 cells assessed as accumulation at S phase at 50 nM after 72 hrs. The class given is functional, Homo sapiens. The procedure, abridged: as §3
The subject of assay [14] is HT-29. In words: Antitumor activity against HT29 cells expressing mutated p53. The class given is functional, cell-based. Particulars: Homo sapiens. The method, boiled down: as §2
Assay [15] deals with MIA PaCa-2. In words: Inhibition of tumor growth in PaCa2 cells xenografted nu/nu mouse at 80 mg/kg. The format is functional, Homo sapiens. As to conditions: read-out: TGI. The procedure, abridged: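 PaCa-2 tumour fragments implanted on the flank of nu/nu mice, 10 per group. Intraperitoneal treatment, Q3Dx4, started 12 days post-inoculation at 80 mm3 tumour volume. Tumour growth inhibition measured.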

A word on the GI50: it is the concentration giving 50% growth inhibition. Lower therefore signals greater sensitivity of the cells. As usually defined, the LC50 is the concentration lethal to half of the exposed cells or organisms. Lower therefore signals a more lethal substance. In assay [1], `O=C1c2cccc3cccc(c23)C(=O)N1CCCN1CCN(CCCNc2ccc3ncn4c5ccccc5c(=O)c2c34)CC1` had a GI50 of 15 nM and an LC50 of 1000 nM. Besides, in assay [2], the GI50 worked out at 11 nM and the CC50 stood at 1000 nM. Further, in assay [3], halving of growth (GI50) required 22 nM and the CC50 came to 1000 nM.

Take `COc1ccc2c(c1)c(=O)c1c(NCCCN3CCN(CCCN4C(=O)c5cccc6cccc(c56)C4=O)CC3)ccc3ncn2c31`: in assay [1], the GI50 was found to be 3.5 nM and the LC50 amounted to 70 nM. Further, in assay [2], growth was halved (GI50) at 3 nM and the CC50 was determined as 1000 nM. Besides, in assay [3], it took 3.5 nM to inhibit growth by half (GI50) and the CC50 stood at 330 nM.

`Nc1cc2c3c(cccc3c1)C(=O)N(CCCN1CCN(CCCNc3ccc4ncn5c6ccc(F)cc6c(=O)c3c45)CC1)C2=O`: in assay [1], growth was halved (GI50) at 2.2 nM and the LC50 was found to be 80 nM. Besides, in [2], the GI50 was 8 nM and the CC50 turned out to be 750 nM.

By IC50 is commonly meant the concentration needed to halve the response being measured. A low value points to higher potency. With `O=C1c2cccc3cc([N+](=O)[O-])cc(c23)C(=O)N1CCCN1CCN(CCCNc2ccc3ncn4c5ccccc5c(=O)c2c34)CC1`, the concentration for 50% growth inhibition (GI50) was found to be 1 nM in assay [1], 2 nM in [2] and 4 nM in assay [3]. For the same molecule, in [1], the LC50 amounted to 40 nM. Moreover, the IC50 is 500 nM in [4]; 300 nM in assay [6]; 350 nM in [10]; over 1000 nM in [11]; 550 nM in assay [14]. For the same molecule, the CC50 in assay [5] came to 40 nM; in assay [7] it was 40 nM; in assay [2], 550 nM; in assay [3], 380 nM. The Activity stood at 37.9% in [8], 45% in assay [9], 15.5% in assay [12] and 1.3% in assay [13].

For the molecule `O=C1c2cccc3cc([N+](=O)[O-])cc(c23)C(=O)N1CCCN1CCN(CCCNc2ccc3ncn4c5ccc(F)cc5c(=O)c2c34)CC1`, in [1], halving of growth (GI50) required 1 nM and the LC50 was 40 nM. Further, in [2], the GI50 turned out to be 2 nM and the CC50 is 600 nM. Also, in assay [3], the GI50 came to 4 nM and the CC50 turned out to be 400 nM.

As to `Cc1ccc2c(c1)c(=O)c1c(NCCCN3CCN(CCCN4C(=O)c5cccc6cc([N+](=O)[O-])cc(c56)C4=O)CC3)ccc3ncn2c31`, in [1], the GI50 is 3.5 nM and the LC50 came out at 30 nM.

As to `Cc1cccc2c1c(=O)c1c(NCCCN3CCN(CCCN4C(=O)c5cccc6cc([N+](=O)[O-])cc(c56)C4=O)CC3)ccc3ncn2c31`, in [1], the GI50 is 3 nM and the LC50 amounted to 30 nM.

On to `O=C1c2cccc3c([N+](=O)[O-])ccc(c23)C(=O)N1CCCN1CCN(CCCNc2ccc3ncn4c5ccccc5c(=O)c2c34)CC1`, for which the figures for the GI50 in assay [1], in assay [2] and in assay [3] were 5.5 nM, 15 nM and 18 nM, respectively. Besides, the LC50 in assay [1] was over 1000 nM. Moreover, the CC50 in assay [2] and in assay [3] was 1000 nM throughout.

Take `COc1ccc2c(c1)c(=O)c1c(NCCCN3CCN(CCCN4C(=O)c5cccc6c([N+](=O)[O-])ccc(c56)C4=O)CC3)ccc3ncn2c31`: the results for the GI50 in assay [1], in [2] and in [3] were 3 nM, 4 nM and 5 nM, respectively. Also, the LC50 in [1] amounted to 350 nM. Also, the CC50 amounted to 1000 nM in assay [2] and 800 nM in assay [3].

For `Nc1ccn([C@@H]2O[C@H](CO)[C@@H](O)C2(F)F)c(=O)n1` [GEMCITABINE], the inhibition in vivo at 80 mg/kg in assay [15] stood at 85.3%.
